Assay results from ChEMBL document CHEMBL1149503, “Growth inhibition of human cancer cells in vitro by T-type calcium channel blockers” (Bioorg Med Chem Lett, 2006).
Activity calls are given as the source filed them. The calls are words filed in the database; no cut-off is given here.

Columns and labels:
SK-OV-3 = experiment: Inhibition of human SKOV3 cell growth by SRB assay; format: functional
How it was run: (§1)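 Cells grown in RPMI 1640 with 10% heat-inactivated FBS, 37 °C, 5% CO2. Seeded, exposed to various sample concentrations in triplicate for 72 h, then formalin-fixed 30 min at room temperature. Stained with 0.4% SRB 30 min, washed with 1% acetic acid, bound dye dissolved in 10 mM unbuffered Tris base, OD read at 520 nm. GI50 from dose–response curves, three independent experiments.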

KB = experiment: Inhibition of human KB cell growth by SRB assay; format: functional; how it was run: as §1
A549 = experiment: Inhibition of human A549 cell growth by SRB assay; format: functional; how it was run: as §1
[1] = test system: T-type calcium channel Cav3.1 (α1G); experiment: Inhibition of T-type calcium channel Cav3.1; settings: Homo sapiens
HCT-15 = experiment: Inhibition of human HCT15 cell growth by SRB assay; format: functional; how it was run: as §1
[2] = molecular target: Voltage-dependent N-type calcium channel subunit alpha-1B (Homo sapiens) (UniProt Q00975); experiment: Inhibition of N type calcium channel subunit Alpha-1B at 10 uM in HEK293 cells; format: cell-based
Voltage-dependent N-type calcium channel subunit alpha-1B (Homo sapiens), sequence (Q00975 whole entry, looked up): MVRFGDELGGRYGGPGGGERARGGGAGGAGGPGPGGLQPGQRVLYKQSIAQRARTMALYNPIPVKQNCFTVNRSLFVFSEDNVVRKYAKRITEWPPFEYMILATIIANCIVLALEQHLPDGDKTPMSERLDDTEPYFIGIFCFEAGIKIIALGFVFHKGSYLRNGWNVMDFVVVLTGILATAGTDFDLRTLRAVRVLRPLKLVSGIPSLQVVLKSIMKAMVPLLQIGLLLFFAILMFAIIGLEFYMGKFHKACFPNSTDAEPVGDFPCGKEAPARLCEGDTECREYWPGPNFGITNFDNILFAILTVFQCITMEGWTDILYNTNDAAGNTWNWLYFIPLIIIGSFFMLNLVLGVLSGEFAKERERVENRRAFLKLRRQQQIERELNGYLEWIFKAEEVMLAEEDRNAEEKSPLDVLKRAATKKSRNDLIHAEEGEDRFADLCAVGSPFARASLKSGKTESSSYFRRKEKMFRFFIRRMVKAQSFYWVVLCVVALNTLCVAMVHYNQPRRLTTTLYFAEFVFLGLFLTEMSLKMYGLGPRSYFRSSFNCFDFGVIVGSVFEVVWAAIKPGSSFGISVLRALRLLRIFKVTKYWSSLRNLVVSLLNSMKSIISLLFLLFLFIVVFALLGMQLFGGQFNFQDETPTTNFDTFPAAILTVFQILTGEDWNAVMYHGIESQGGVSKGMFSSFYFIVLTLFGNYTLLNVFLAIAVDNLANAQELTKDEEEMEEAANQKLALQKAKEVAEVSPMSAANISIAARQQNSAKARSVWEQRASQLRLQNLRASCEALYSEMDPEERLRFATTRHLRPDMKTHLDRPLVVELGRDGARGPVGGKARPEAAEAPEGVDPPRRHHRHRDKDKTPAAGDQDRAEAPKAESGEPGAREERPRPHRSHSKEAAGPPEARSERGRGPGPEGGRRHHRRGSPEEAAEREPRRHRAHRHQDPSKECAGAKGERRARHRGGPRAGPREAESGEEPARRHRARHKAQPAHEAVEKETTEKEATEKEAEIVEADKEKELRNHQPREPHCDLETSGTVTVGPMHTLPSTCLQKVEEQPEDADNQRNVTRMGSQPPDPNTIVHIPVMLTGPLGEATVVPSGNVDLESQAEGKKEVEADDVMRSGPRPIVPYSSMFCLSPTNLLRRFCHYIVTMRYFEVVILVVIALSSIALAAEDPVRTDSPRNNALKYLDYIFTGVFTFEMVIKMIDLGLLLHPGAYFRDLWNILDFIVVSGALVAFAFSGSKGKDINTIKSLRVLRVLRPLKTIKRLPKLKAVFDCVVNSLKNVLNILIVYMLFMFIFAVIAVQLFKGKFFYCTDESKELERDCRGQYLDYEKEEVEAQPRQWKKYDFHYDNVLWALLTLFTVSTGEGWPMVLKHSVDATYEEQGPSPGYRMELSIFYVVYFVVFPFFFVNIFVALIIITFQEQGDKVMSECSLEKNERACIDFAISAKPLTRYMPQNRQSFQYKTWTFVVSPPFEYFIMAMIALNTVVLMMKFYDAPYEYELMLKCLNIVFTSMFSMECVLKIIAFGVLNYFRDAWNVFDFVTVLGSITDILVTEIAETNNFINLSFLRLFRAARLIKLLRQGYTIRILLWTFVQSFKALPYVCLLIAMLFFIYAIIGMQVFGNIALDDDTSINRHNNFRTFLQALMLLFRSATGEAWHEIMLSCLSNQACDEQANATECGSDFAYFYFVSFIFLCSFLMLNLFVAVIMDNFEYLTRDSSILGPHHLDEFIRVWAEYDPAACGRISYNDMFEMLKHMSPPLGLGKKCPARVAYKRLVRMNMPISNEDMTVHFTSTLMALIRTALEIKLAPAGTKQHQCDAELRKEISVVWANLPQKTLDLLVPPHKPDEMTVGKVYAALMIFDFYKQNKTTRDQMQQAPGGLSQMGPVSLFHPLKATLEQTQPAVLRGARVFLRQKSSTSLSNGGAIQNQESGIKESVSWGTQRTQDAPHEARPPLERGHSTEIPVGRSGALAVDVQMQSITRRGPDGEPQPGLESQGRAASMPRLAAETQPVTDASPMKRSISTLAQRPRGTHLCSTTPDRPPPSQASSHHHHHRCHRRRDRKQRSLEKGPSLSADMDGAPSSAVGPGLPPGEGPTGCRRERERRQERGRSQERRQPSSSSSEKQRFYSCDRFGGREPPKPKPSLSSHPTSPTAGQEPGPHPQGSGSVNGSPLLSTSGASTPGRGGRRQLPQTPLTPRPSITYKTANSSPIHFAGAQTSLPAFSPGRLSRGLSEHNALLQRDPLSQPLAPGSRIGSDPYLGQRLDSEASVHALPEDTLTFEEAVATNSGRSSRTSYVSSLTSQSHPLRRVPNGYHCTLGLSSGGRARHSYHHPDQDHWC

HEK293 = experiment: Cytotoxicity against HEK293 cells at 100 uM; format: functional, cell-based; settings: Homo sapiens
SK-MEL-2 = experiment: Inhibition of human SK-MEL-2 cell growth by SRB assay; format: functional, cell-based; how it was run: as §1
[3] = molecular target: Voltage-dependent T-type calcium channel subunit alpha-1G (Homo sapiens) (UniProt O43497); experiment: Inhibition of T type calcium channel subunit alpha-1G at 10 uM in HEK293 cells; format: cell-based
Voltage-dependent T-type calcium channel subunit alpha-1G (Homo sapiens), sequence (O43497 whole entry): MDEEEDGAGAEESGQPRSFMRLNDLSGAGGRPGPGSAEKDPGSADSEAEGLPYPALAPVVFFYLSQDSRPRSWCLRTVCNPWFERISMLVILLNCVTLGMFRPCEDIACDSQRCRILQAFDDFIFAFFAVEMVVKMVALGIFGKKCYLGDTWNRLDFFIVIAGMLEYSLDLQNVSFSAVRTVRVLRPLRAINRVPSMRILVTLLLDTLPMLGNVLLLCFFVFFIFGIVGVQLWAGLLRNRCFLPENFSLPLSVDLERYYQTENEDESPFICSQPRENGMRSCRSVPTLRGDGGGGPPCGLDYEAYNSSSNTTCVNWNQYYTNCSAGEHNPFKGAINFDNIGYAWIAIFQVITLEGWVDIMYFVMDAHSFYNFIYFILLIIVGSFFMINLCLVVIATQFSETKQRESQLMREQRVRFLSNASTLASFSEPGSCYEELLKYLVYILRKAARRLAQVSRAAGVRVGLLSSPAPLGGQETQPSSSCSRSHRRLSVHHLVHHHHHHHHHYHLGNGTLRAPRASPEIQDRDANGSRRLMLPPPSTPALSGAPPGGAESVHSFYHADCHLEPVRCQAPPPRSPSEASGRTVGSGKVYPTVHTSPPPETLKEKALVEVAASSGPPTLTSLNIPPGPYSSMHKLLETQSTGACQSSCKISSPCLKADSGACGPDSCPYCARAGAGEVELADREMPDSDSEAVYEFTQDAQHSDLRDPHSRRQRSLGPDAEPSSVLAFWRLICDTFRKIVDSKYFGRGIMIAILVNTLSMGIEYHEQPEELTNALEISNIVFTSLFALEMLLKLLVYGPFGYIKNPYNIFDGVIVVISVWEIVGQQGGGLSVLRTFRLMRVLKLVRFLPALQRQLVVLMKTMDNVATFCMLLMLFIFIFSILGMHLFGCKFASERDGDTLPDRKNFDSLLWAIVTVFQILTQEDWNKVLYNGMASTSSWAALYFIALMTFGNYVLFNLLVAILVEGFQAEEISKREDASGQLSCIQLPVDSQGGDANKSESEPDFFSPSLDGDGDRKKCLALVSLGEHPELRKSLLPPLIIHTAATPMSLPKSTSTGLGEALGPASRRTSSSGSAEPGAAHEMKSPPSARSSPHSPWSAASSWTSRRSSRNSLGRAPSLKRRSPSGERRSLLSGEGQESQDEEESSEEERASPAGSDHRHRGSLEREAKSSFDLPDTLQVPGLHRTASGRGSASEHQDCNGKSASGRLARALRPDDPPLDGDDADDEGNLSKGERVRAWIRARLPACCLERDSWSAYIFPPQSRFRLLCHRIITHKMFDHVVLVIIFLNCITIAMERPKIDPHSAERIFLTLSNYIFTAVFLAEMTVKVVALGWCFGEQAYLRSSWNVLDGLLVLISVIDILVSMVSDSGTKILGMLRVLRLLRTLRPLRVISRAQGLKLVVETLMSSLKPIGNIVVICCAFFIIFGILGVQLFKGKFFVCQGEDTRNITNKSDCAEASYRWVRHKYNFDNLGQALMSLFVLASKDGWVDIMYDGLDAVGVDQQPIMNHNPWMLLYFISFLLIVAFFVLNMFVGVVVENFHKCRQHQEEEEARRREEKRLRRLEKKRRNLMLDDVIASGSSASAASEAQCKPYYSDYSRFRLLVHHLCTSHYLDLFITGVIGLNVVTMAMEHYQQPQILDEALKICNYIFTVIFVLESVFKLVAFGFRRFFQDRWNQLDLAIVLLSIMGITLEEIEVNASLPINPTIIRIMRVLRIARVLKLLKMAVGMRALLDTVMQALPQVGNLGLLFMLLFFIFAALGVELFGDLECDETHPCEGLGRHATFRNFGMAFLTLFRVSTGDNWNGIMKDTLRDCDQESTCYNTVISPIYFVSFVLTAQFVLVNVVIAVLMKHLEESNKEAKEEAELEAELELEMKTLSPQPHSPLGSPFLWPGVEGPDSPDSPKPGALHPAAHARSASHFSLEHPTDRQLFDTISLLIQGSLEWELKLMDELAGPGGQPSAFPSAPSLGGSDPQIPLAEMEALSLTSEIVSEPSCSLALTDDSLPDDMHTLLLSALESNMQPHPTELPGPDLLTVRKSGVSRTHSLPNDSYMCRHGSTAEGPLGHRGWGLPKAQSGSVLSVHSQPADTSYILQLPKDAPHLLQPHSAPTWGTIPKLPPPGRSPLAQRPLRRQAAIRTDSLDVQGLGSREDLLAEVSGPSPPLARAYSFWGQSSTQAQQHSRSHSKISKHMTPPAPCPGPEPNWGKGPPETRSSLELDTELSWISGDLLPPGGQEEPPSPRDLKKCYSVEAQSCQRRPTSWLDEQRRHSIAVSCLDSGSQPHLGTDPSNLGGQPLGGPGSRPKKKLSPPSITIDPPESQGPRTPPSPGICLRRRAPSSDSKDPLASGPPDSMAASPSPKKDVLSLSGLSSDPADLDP
How it was run: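 Whole-cell patch clamp on α1G T-type channel expressed in HEK293 cells, test compound at 10 µM. Currents evoked every 15 s by 50 ms depolarizing step from 100 to 30 mV (signs as printed). % inhibition = 100[(C−D)/C], C and D being peak current before and with drug. Three independent experiments.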

Compound `COC(=O)CC1c2ccccc2N=C(NCCCCCN)N1c1ccc(-c2ccccc2)cc1` (centres undefined) has a GI50 (SK-OV-3) of 3.24 µM, a GI50 (KB) of 3.77 µM and a GI50 (A549) of 3.39 µM. The IC50 [1] was 560 nM, the GI50 (HCT-15) was 3.64 µM and the Activity [2] was “inactive”. For the same compound, the Activity (HEK293) was “Not toxic” and the GI50 (SK-MEL-2) was 3.32 µM.

For `CCN1C(N(C)C)=Nc2ccccc2C1CC(=O)NCc1ccccc1` (centres undefined), the GI50 (SK-OV-3) was over 200 µM, the GI50 (KB) was over 200 µM and the GI50 (A549) was over 200 µM. The GI50 (HCT-15) was over 200 µM, the inhibition [2] was 27.6% and the Activity (HEK293) was “Not toxic”. The GI50 (SK-MEL-2) was 50.2 µM and the inhibition [3] was 34.4%.

Compound `CCN1C(N2CCCCC2)=Nc2ccccc2C1CC(=O)NCc1ccc(NS(=O)(=O)c2ccc(C)cc2)cc1` (centres undefined) has a GI50 (SK-OV-3) of 22.8 µM, a GI50 (KB) of 22.3 µM and a GI50 (A549) of 23 µM. The IC50 [1] was 960 nM, the GI50 (HCT-15) was 25.7 µM and the Activity [2] was “inactive”. The Activity (HEK293) was “Not toxic”, the GI50 (SK-MEL-2) was 3.52 µM and the inhibition [3] was 91.3%.

With `CCN1C(N(C)C)=Nc2ccccc2C1CC(=O)NCc1ccc(NS(=O)(=O)c2ccc(C)cc2)cc1` (centres undefined) the GI50 (SK-OV-3) was 33.4 µM, the GI50 (KB) was 33.8 µM and the GI50 (A549) was 39.2 µM. The GI50 (HCT-15) was 33.9 µM, the inhibition [2] was 8.9% and the Activity (HEK293) was “Not toxic”. The GI50 (SK-MEL-2) was 24.2 µM and the inhibition [3] was 81.3%.

`Cc1ccc(S(=O)(=O)Nc2ccc(CNC(=O)CC3c4ccccc4N=C(N4CCCCC4)N3c3ccccc3)cc2)cc1` (centres undefined) gave a GI50 (SK-OV-3) of 2.93 µM, a GI50 (KB) of 3.11 µM and a GI50 (A549) of 3.06 µM. For the same compound, the IC50 [1] was 170 nM, the GI50 (HCT-15) was 2.8 µM and the inhibition [2] was 14.1%. The Activity (HEK293) was “Not toxic” and the GI50 (SK-MEL-2) was 2.7 µM.

Work on `CCN1C(N(C)C)=Nc2ccccc2C1CC(=O)NCc1ccc(NS(=O)(=O)c2ccc(F)cc2)cc1` (centres undefined) yielded a GI50 (SK-OV-3) of 46.5 µM, a GI50 (KB) of 41.6 µM and a GI50 (A549) of 66.1 µM. For the same compound, the GI50 (HCT-15) was 38.6 µM, the Activity [2] was “inactive” and the Activity (HEK293) was “Not toxic”. For the same compound, the GI50 (SK-MEL-2) was 31.4 µM and the inhibition [3] was 62.7%.

`CCN1C(N2CCCCC2)=Nc2ccccc2C1CC(=O)NCc1ccccc1` (centres undefined) was tested, and the GI50 (SK-OV-3) was 77.8 µM, the GI50 (KB) was 108 µM and the GI50 (A549) was 95.1 µM. For the same compound, the GI50 (HCT-15) was 74.2 µM, the inhibition [2] was 9.3% and the Activity (HEK293) was “Not toxic”. The GI50 (SK-MEL-2) was 42.5 µM and the inhibition [3] was 59.3%.

For `Nc1ccc(CNC(=O)CC2c3ccccc3N=C(N3CCCCC3)N2c2ccccc2)cc1` (centres undefined), the GI50 (SK-OV-3) was 39.3 µM, the GI50 (KB) was 37.1 µM and the GI50 (A549) was 36.6 µM. The GI50 (HCT-15) was 33.9 µM, the inhibition [2] was 8.9% and the Activity (HEK293) was “Not toxic”. The GI50 (SK-MEL-2) was 30.7 µM.
